Assay [1] in a line: hit retest on RPL19A-GFP reporter strain – cell-based, S. cerevisiae, flow cytometry, cherry picks, mother/daughter gates, confirmation (AID 2270;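 active = GFP response below 50% of the DMSO control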). To be noted: 3 h, at 10 µM, stronger effect = lower value, 100 = same GFP as DMSO wells.
The nature of assay [2]: yeast TOR pathway reporter LAP4-GFP change – cell-based, cherry picks, flow cytometry, mother/daughter gates, confirmation (AID 2271;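 active = GFP response above 150% of the DMSO control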;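 note: ratio of sample to DMSO plate mean so 100% equals DMSO level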). The note with it: S. cerevisiae LAP4-GFP strain, 3 h, at 10 µM, stronger effect = higher value, 100 means same as DMSO control. The method, boiled down: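 System: GFP-fusion yeast strain | Input: Yeast cells seeded at OD600 of 0.2 | Technique: HT flow cytometry, GFP fluorescence channel | Read-out: % GFP response vs DMSO | Dosing: Single test-compound dose, 10 µM final | Controls: Positive rapamycin (400 ng/mL), negative DMSO | Times: 3 h treatment at 30 °C with rotation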

Assay [3] can be described thus: TOR pathway reporter MEP2-GFP, retest of hits – S. cerevisiae, flow cytometry GFP, cherry picks, confirmation (AID 2272;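 active = GFP response above 150% of the DMSO control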;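 note: ratio of well signal to plate DMSO mean so 100% equals DMSO level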). The note with it: S. cerevisiae MEP2-GFP strain, 3 h, at 10 µM, stronger effect = higher value.
A short description of assay [4]: yeast AGP1-GFP fluorescence change, single-dose – cell-based, flow cytometry, S. cerevisiae, cherry picks, confirmation (AID 2273).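 Note: median GFP channel fluorescence over the whole cell population gate.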 The note with it: S. cerevisiae AGP1-GFP strain, 3 h, at 10 µM. In general terms: In flow cytometry, cells or beads pass a laser one at a time.
The nature of assay [5]: TOR pathway CIT2 reporter hit retest – S. cerevisiae, GFP fusion, cherry picks, mother/daughter gates, confirmation (AID 2274). The note with it: S. cerevisiae CIT2-GFP strain, flow cytometry, 3 h, at 10 µM, stronger effect = higher value.
[6] abbreviates: measured here: daughter cell gate.
The mark [7] stands for this setting: measured here: mother cell gate.
Where [8] appears, read: measured here: daughter cell gate response.
Setting [9] is: measured here: mother cell gate response.

The structures appear in SMILES notation. Calls of active or inactive are those of the source.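 Rule for the calls, unless noted: active = GFP response above 150% of the DMSO level; inconclusive = fewer than 70 events counted for a yeast strain; inactive = the rest.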

Take `O=C(c1cc([N+](=O)[O-])cc([N+](=O)[O-])c1)N(Cc1nnc(-c2ccccc2Cl)o1)C1CC1`: the GFP response vs DMSO was 102% (inactive) in assay [1], 101% in assay [1] (setting [6]), 105% in assay [1] (setting [7]) and 102% (inactive) in assay [3]. Also, the GFP response relative to DMSO in assay [2] was 96.2% (inactive); in assay [2] (setting [8]), 97.2%; in assay [2] (setting [9]), 99.3%. Also, the GFP response, % of DMSO was 97.2% (inactive) in assay [4], 107% (inactive) in assay [5], 103% in assay [5] (setting [6]) and 109% in assay [5] (setting [7]).
With `O=C(O)c1ccn2c(C(=O)c3ccccc3)c(-c3ccccc3)cc2c1`, the GFP response vs DMSO in assay [1] was 91.1% (inactive); in assay [1] (setting [6]) it was 88.6%; in assay [1] (setting [7]), 95.4%; in assay [3], 94.1% (inactive). Further, the values for the GFP response relative to DMSO in assay [2], in assay [2] (setting [8]) and in assay [2] (setting [9]) were 113% (inactive), 112% and 116%, respectively. In addition, the GFP response, % of DMSO in assay [4] is 88.2% (inactive); in assay [5] it was 96.9% (inactive); in assay [5] (setting [6]), 95.4%; in assay [5] (setting [7]) it was 97.3%.
Turning to `Cc1ccc(C(=O)O/N=C(\N)Cc2cccs2)c(Cl)c1`, the GFP response vs DMSO in assay [1] was 104% (inactive); in assay [1] (setting [6]), 102%; in assay [1] (setting [7]) it was 99.3%; in assay [3], 105% (inactive). Also, the GFP response relative to DMSO is 125% (inactive) in assay [2], 114% in assay [2] (setting [8]) and 123% in assay [2] (setting [9]). Moreover, the GFP response, % of DMSO in assay [4] was 70.7% (inactive); in assay [5] it was 129% (inactive); in assay [5] (setting [6]), 117%; in assay [5] (setting [7]), 129%.
Regarding `O=[N+]([O-])c1cc(S(=O)(=O)C(F)(F)F)ccc1Sc1nc2ccccc2s1`, the GFP response vs DMSO in assay [1] is 95.6% (inactive); in assay [1] (setting [6]), 95.1%; in assay [1] (setting [7]) it was 93.1%; in assay [3], 102% (inactive). Moreover, the GFP response relative to DMSO in assay [2] was 184% (active); in assay [2] (setting [8]), 162%; in assay [2] (setting [9]) it was 192%. The GFP response, % of DMSO in assay [4] was 88.1% (inactive); in assay [5], 107% (inactive); in assay [5] (setting [6]), 105%; in assay [5] (setting [7]), 99.7%.
For the compound `O=C(CCS(=O)(=O)Cc1ccccc1F)NCCc1ccc(Cl)cc1`, the GFP response vs DMSO is 97.8% (inactive) in assay [1], 102% in assay [1] (setting [6]), 93.7% in assay [1] (setting [7]) and 101% (inactive) in assay [3]. Moreover, the GFP response relative to DMSO in assay [2] was 101% (inactive); in assay [2] (setting [8]) it was 99%; in assay [2] (setting [9]), 101%. Also, the GFP response, % of DMSO was 99.1% (inactive) in assay [4], 100% (inactive) in assay [5], 99.3% in assay [5] (setting [6]) and 99.3% in assay [5] (setting [7]).
For `O=C(OCc1cc(Cl)ccc1OC(F)F)c1ccc([N+](=O)[O-])o1`, the GFP response vs DMSO in assay [1] is 97% (inactive); in assay [1] (setting [6]) it was 99.8%; in assay [1] (setting [7]), 94%; in assay [3], 100% (inactive). Also, the GFP response relative to DMSO in assay [2] is 114% (inactive); in assay [2] (setting [8]), 110%; in assay [2] (setting [9]) it was 120%. The GFP response, % of DMSO in assay [4] was 95.7% (inactive); in assay [5], 95.2% (inactive); in assay [5] (setting [6]), 98.1%; in assay [5] (setting [7]) it was 92.3%.
With `C=CCNC(=S)N/N=C(\C)c1cccc(OC)c1`, the GFP response vs DMSO in assay [1] is 100% (inactive); in assay [1] (setting [6]), 102%; in assay [1] (setting [7]), 101%; in assay [3], 99.5% (inactive). Besides, the GFP response relative to DMSO is 98.8% (inactive) in assay [2], 99.3% in assay [2] (setting [8]) and 97.5% in assay [2] (setting [9]). Also, the GFP response, % of DMSO in assay [4] was 95.2% (inactive); in assay [5], 96.4% (inactive); in assay [5] (setting [6]) it was 96.4%; in assay [5] (setting [7]), 93.3%.
Take `COc1ccc(OC)c(C2C(C(=O)Nc3nc4ccccc4s3)=C(C)NC3=C2C(=O)CCC3)c1` (centres undefined): the GFP response vs DMSO in assay [1] was 102% (inactive); in assay [1] (setting [6]), 78.4%; in assay [1] (setting [7]), 78.4%; in assay [3], 109% (inactive). The GFP response relative to DMSO is 102% (inactive) in assay [2], 86.4% in assay [2] (setting [8]) and 82.9% in assay [2] (setting [9]). Moreover, the GFP response, % of DMSO is 103% (inactive) in assay [4], 103% (inactive) in assay [5], 85% in assay [5] (setting [6]) and 83.7% in assay [5] (setting [7]).
In the case of `CCn1c(=O)c(C(=O)NCc2ccc(OC)c(OC)c2)c(O)c2ccccc21`, the GFP response vs DMSO in assay [1] was 97.6% (inactive); in assay [1] (setting [6]) it was 99.1%; in assay [1] (setting [7]), 99.2%; in assay [3] it was 100% (inactive). In addition, the GFP response relative to DMSO was 94.1% (inactive) in assay [2], 92.8% in assay [2] (setting [8]) and 94% in assay [2] (setting [9]). Also, the GFP response, % of DMSO in assay [4] was 103% (inactive); in assay [5], 105% (inactive); in assay [5] (setting [6]), 106%; in assay [5] (setting [7]), 106%.

These data come from PubChem BioAssay.
